Screening results deposited in PubChem by several laboratories.
Rows were chosen to be rich in hits. Some 3.1% of all compounds tested hit in one or more screens of this group.
MPTP block: mitochondrial permeability transition pore inhibitors, primary screen, biochemical, isolated mouse mitochondria, absorbance | AID 602449, 2012 | inhibition, % at 10 µM | 360,000 compounds, 1.4% hits | Ca2+ swelling absorbance, 30 min;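 active = inhibition of 50% or more, scaled per plate between neutral and stimulator controls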
ADAM17 inh: ADAM17 inhibitors, primary screen, biochemical, QFRET; recombinant ADAM17, EDANS/DABCYL FRET peptide cleavage; inhibition, % at 6.95 µM; 370,000 compounds, 0.83% hits;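 active = inhibition above the mean of compounds lying between control limits plus 3 SD, set per campaign, cut at about 8.5% in these data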
Target sequence (P78536 215-824 limits assumed): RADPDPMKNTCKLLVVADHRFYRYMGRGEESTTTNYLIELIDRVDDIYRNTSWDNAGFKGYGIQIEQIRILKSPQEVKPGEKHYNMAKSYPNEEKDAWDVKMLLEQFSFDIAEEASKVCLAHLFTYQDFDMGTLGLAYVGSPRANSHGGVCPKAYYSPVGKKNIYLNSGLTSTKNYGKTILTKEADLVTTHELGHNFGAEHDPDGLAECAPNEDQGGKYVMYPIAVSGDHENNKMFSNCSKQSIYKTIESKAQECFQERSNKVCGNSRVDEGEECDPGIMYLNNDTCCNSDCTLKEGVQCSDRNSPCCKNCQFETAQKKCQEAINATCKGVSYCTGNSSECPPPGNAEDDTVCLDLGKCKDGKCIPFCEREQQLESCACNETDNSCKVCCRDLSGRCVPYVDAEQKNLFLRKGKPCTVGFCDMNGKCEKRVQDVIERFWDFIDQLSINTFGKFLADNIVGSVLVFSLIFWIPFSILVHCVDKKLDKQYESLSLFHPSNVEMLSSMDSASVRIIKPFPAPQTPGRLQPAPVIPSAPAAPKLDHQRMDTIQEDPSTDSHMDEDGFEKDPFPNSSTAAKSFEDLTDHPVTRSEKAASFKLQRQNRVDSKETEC
aDG glyco up: activators of alpha-DG glycosylation, primary screen, uHTS, Pro5-aDG cells, AlphaScreen. alpha-DG glycosylation AlphaScreen (IIH6); 0% Pro5, 100% B10-LARGE cell signal. activation, % at 10 µM. 360,000 compounds, 0.22% hits;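 active = activation of at least 8% versus controls, or a plate z-score of at least 8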;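 also: Pro5 are CHO cells carrying HIG-tagged alpha-DG that lacks glycosylation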
Hep lipid drop: inhibitors of hepatocyte lipid droplet formation, primary screen, imaging, high-throughput imaging, BODIPY stain; AML12 mouse hepatocytes, oleate lipid droplets; inhibition, % at 6.5 µM; 240,000 compounds, 0.4% hits; AID 1656, 2009;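 active = lipid droplet intensity inhibited by at least 50%, with more than 500 cells counted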
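Assay system: AML12 mouse liver cells | Compound dosing: One dose, 6.5 µM compound | Read-out basis: Droplet intensity reduction, % inhibition | Measured by: Fluorescence imaging, 20x objective, two fields per well | Schedule: Overnight treatment with compound plus oleate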
ADAM10 inh: human ADAM10 inhibitors, primary screen, biochemical, QFRET, HTS; Disintegrin and metalloproteinase domain-containing protein 10 (Homo sapiens), O14672; AID 720582, 2013; inhibition, % at 7 µM; recombinant ADAM10, EDANS/DABCYL FRET peptide cleavage, 3 h; 370,000 compounds, 0.62% hits;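 active = inhibition above a per-campaign cutoff equal to the mean of compounds falling between control-based bounds plus 3 SD, cut at about 20% in these data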
V-ATPase pH: regulators of yeast V-ATPase proton pumping, primary screen, pHLuorin cytosolic pH fluorescence | S. cerevisiae | response, % at 10 µM | 350,000 compounds, 0.37% hits | AID 504577, 2011; in the data active = response mostly above about 7.3%, no sharp cut-off; inactive = mostly below about 5.4%; also: actives read high
ADAM10 confirm: human ADAM10 inhibitors, confirmation, biochemical, QFRET, triplicate; 2,100 compounds, 1% hits; shares compounds with ADAM10 inh; inhibition, % at 6.95 µM; ADAM10 QFRET peptide cleavage, EDANS fluorescence; AID 743208, 2013;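 active = inhibition above about 20% chosen separately for each screening run, limit read from the data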
ADAM17 ctr: ADAM17 inhibitors, counter-screen for ADAM10 exosite inhibitor project, biochemical, QFRET, high throughput. shares compounds with ADAM10 inh. ADAM17 QFRET peptide cleavage, EDANS fluorescence. inhibition, % at 6.95 µM. 2,100 compounds, 0.5% hits. AID 743214, 2013;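 active = mean triplicate inhibition above the solvent-only control wells' mean plus 3 SD, cut at about 12% in these data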
ADAM10 ctr: ADAM10 inhibitors, counter-screen for ADAM17 exosite inhibitor project, biochemical, FRET, human ADAM10; shares compounds with ADAM17 inh; recombinant ADAM10, EDANS/DABCYL FRET peptide cleavage, 3 h; inhibition, % at 6.95 µM; 2,900 compounds, 47% hits;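 active = mean inhibition over the triplicate runs exceeds the activity threshold set in the earlier primary screen, cut at about 20% in these data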
ADAM17 confirm: ADAM17 inhibitors, hit retest, confirmation, biochemical, QFRET peptide cleavage. shares compounds with ADAM17 inh. recombinant ADAM17, EDANS/DABCYL QFRET peptide cleavage. inhibition, % at 6.95 µM. 2,900 compounds, 65% hits;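 active = mean inhibition across replicates above the hit cutoff set in the primary screen, cut at about 8.5% in these data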
Of the large screens only hits and unclear results are named; the others gave an inactive call (follow-up assays come after a bar, where shown).

COc1ccc(NS(=O)(=O)c2cccc(N/C(=N\S(=O)(=O)c3ccccc3)c3ccc(F)cc3)c2)cc1	ADAM17 inh 8.7, ADAM10 inh 21.3 | ADAM10 confirm inactive | ADAM17 ctr inactive | ADAM10 ctr 23.7 | ADAM17 confirm 15.3
Cc1ccccc1NC(C)C(=O)N/N=C/c1ccccc1OCc1cccc(Br)c1 (stereo unspecified)	ADAM17 inh 9.7, ADAM10 inh 24 (no result: Hep lipid drop) | ADAM10 confirm inactive | ADAM17 ctr inactive | ADAM10 ctr inactive | ADAM17 confirm 14
C[C@@H]1CCN(C2CC2)S(=O)(=O)c2c(cccc2N2CC[C@@H](O)C2)O1	none (no result: MPTP block, aDG glyco up, Hep lipid drop, V-ATPase pH)
Cc1cc(F)ccc1C(O)c1ncc(-c2cccc(OCc3ccccc3)c2)[nH]1 (stereo unspecified)	ADAM17 inh 9.7, ADAM10 inh 29.4 (no result: Hep lipid drop, V-ATPase pH) | ADAM10 confirm inactive | ADAM17 ctr inactive | ADAM10 ctr 38.7 | ADAM17 confirm 20.2
CCNC(=O)C[C@H]1CC[C@H]2[C@@H](COc3ccc(NC(=O)c4ccc5c(c4)OCO5)cc3C(=O)N2C)O1	none (no result: MPTP block, aDG glyco up, Hep lipid drop, V-ATPase pH)
CCc1ccc(-c2cn(C3CCCCC3)c(=S)[nH]2)cc1	ADAM17 inh 9.6, ADAM10 inh 29 | ADAM10 confirm inactive | ADAM17 ctr inactive | ADAM10 ctr inactive | ADAM17 confirm inactive
NC(=O)CSc1nnc(NC(=O)C2CC(=O)N(c3ccc(F)cc3)C2)s1 (stereo unspecified)	none
COc1cccc(/C=C/C(=C2/C(=O)N(c3ccccc3)N=C2C)c2ccccc2)c1OC	none
CN(C)S(=O)(=O)c1ccc(S(=O)(=O)N(CC(=O)Nc2ccccc2)Cc2ccco2)cc1	none (no result: Hep lipid drop)
CC1CCN(c2ccc(C(=O)Nc3ccc4c(c3)OCO4)cc2[N+](=O)[O-])CC1	ADAM17 inh 8.7, ADAM10 inh 20.4 | ADAM10 confirm inactive | ADAM17 ctr inactive | ADAM10 ctr 30.1 | ADAM17 confirm 15.6
COC(=O)C(Nc1ccccc1Cl)(c1cc(C)c(O)c(C)c1)C(F)(F)F (stereo unspecified)	ADAM17 inh 13, ADAM10 inh 30 | ADAM10 confirm inactive | ADAM17 ctr inactive | ADAM10 ctr 41 | ADAM17 confirm 20
Nc1nc2ccc(Cl)cc2cc1C(=O)NCc1ccccc1Br	none (no result: MPTP block, aDG glyco up, Hep lipid drop, V-ATPase pH)
Cc1ccc(Nc2nnc(SCC(=O)Nc3cccc(S(=O)(=O)N4CCCCC4)c3)s2)cc1	ADAM17 inh 11, ADAM10 inh 27 | ADAM10 confirm inactive | ADAM17 ctr inactive | ADAM10 ctr 30 | ADAM17 confirm 17
CCOC(=O)c1c(NC(=O)CN2C(=O)NC(C)(c3ccc(OC(F)F)cc3)C2=O)sc(C)c1C (stereo unspecified)	ADAM17 inh 11, ADAM10 inh 22 | ADAM10 confirm inactive | ADAM17 ctr inactive | ADAM10 ctr 34 | ADAM17 confirm 20
O=C1N[C@@H](Cc2c[nH]c3ccccc23)COC(=O)[C@@H](Cc2ccc(F)cc2)C/C=C\C[C@H]1CC(=O)N(CCO)Cc1ccccc1	ADAM17 inh 9.7, ADAM10 inh 24 (no result: Hep lipid drop) | ADAM10 confirm inactive | ADAM17 ctr inactive | ADAM10 ctr 30 | ADAM17 confirm 15
CCN(Cc1cn(Cc2ccccc2)nn1)S(=O)(=O)c1ccccc1Br	none (no result: MPTP block, aDG glyco up, Hep lipid drop, V-ATPase pH)
CC(C)(C)OC(=O)N1CCCC(C(=O)Nc2cccc(C(=O)NCCCCc3ccccc3)c2)C1 (stereo unspecified)	ADAM17 inh 13, ADAM10 inh 22 (no result: Hep lipid drop) | ADAM10 confirm inactive | ADAM17 ctr inactive | ADAM10 ctr inactive | ADAM17 confirm 12
CCc1ccc(Oc2c(Cl)cnn(-c3ccc(C)cc3)c2=O)cc1	none (no result: MPTP block, aDG glyco up, Hep lipid drop, V-ATPase pH)
CC(C)(C)c1ccc2c(c1)OC(C(=O)N/N=C\c1ccccn1)CO2 (stereo unspecified)	ADAM17 inh 12, ADAM10 inh 21 | ADAM10 confirm inactive | ADAM17 ctr inactive | ADAM10 ctr inactive | ADAM17 confirm inactive
O=C(OCc1ccccc1)[C@H](Cc1ccccc1)NC(=O)[C@@H]1CC=C[C@@H]2CCN(CCc3ccccc3)C(=O)[C@@H]21	none (no result: MPTP block, aDG glyco up, Hep lipid drop, V-ATPase pH)
COC(=O)c1cc(NS(=O)(=O)c2ccc(N3CCC(C)CC3)c([N+](=O)[O-])c2)cc(C(=O)OC)c1	ADAM17 inh 13.0, ADAM10 inh 28.1 | ADAM10 confirm inactive | ADAM17 ctr inactive | ADAM10 ctr 25.7 | ADAM17 confirm 16.7
CCOC(=O)CC[C@@H]1CC[C@]2(CCCN(Cc3ccc(OC)cc3)C2)O1	none (no result: MPTP block, aDG glyco up, Hep lipid drop, V-ATPase pH)
O=C1[C@H]2[C@@H](c3ccccc3)N[C@]3(CCCN(Cc4ccc(C(F)(F)F)cc4)C3=O)[C@H]2C(=O)N1Cc1ccccc1	none (no result: Hep lipid drop)
CCOc1ccc(-c2[nH]ncc2Oc2ccccc2OC)c(O)c1	ADAM17 inh 9.6, ADAM10 inh 21.5 | ADAM10 confirm inactive | ADAM17 ctr inactive | ADAM10 ctr 29.8 | ADAM17 confirm 14.7
O=C(Nc1ccccc1)OC1CCC2CC1CCC2OC(=O)Nc1ccccc1 (stereo unspecified)	ADAM17 inh 11.5, ADAM10 inh 23.6 | ADAM10 confirm inactive | ADAM17 ctr inactive | ADAM10 ctr 38.4 | ADAM17 confirm 18.4
COC(=O)[C@]12C[C@H](CC(=O)NCc3ccccc3)C(=O)N(Cc3ccco3)C1=C[C@H](C(C)C)O[C@@H]2C1CC1	none (no result: MPTP block, aDG glyco up, Hep lipid drop, V-ATPase pH)
